Legend:
[1] = target: Opioid receptors; mu & delta (Rattus norvegicus) (UniProt P33533+P33535); experiment: Binding affinity ratio on mu opioid receptor( rat brain membranes) with respect to delta opioid receptor (rat brain membranes)
Procedure, shortened: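 Ratio of IC50 from [³H]DAMGO binding to rat brain membranes over IC50 from [³H]DADLE binding to rat brain membranes (μ sites blocked with 100 nM DAMGO). Both assays run at 25 °C in Tris-HCl pH 7.4, nine concentrations, run twice.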

[2] = target: T1, Delta-type opioid receptor (Rattus norvegicus, UniProt P33533); experiment: Binding affinity for Opioid receptor delta 1 by the inhibition of binding of [3H]DADAL in rat brain membranes.; type: cell membranes
Procedure, shortened: (§1)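 Rat brain membranes labelled with [³H]DADLE at 1.7-2.5 nM. Incubation 3-4 h at 25 °C in Tris-HCl pH 7.4 with 100 mM choline chloride, 3 mM MnCl₂, protease inhibitor cocktail and 100 nM DAMGO to block μ sites. Nonspecific binding defined with 20 μM levallorphan. Nine test concentrations, run twice. IC50 reported.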

Mu-type opioid receptor [3] = target: Mu-type opioid receptor (Rattus norvegicus, UniProt P33535); experiment: Binding affinity for Opioid receptor mu 1 by the inhibition of binding of [3H]DAMGO in rat brain membranes.; type: cell membranes
Procedure, shortened: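 Rat brain membranes with [³H]DAMGO at 1-3 nM, incubated 4 h at 25 °C in 50 mM Tris-HCl pH 7.4 plus protease inhibitor cocktail. Nonspecific binding measured with 20 μM levallorphan. Radioligand displaced by nine drug concentrations, in two runs. Drugs diluted in 10 mM Tris-HCl pH 7.4 containing 1 mg/mL BSA. IC50 reported.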

Cavia porcellus = species: Cavia porcellus; experiment: Binding affinity ratio of kappa opioid receptor (guinea pig brain membranes) with respect to delta opioid receptor( rat brain membranes); type: cell membranes; conditions: Membrane
Procedure, shortened: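 Ratio of IC50 from [³H]U69,593 binding to μ/δ-depleted guinea pig brain membranes over IC50 from [³H]DADLE binding to rat brain membranes (μ sites blocked with 100 nM DAMGO). Both assays run at 25 °C in Tris-HCl pH 7.4, nine concentrations, run twice.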

[4] = target: Kappa-type opioid receptor (Cavia porcellus, UniProt P41144); experiment: Binding affinity for Opioid receptor kappa 1 by the inhibition of binding of [3H]U-69593 in guinea pig brain membranes.; type: cell membranes
Procedure, shortened: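 Guinea pig brain membranes, first depleted of μ and δ sites by pretreatment with irreversible ligands BIT and FIT. Nonspecific binding from 1 μM U69,593. Nine concentrations, run twice. IC50 reported.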

[5] = target: Delta-type opioid receptor (Homo sapiens, UniProt P41143); experiment: Binding affinity for Opioid receptor delta 1 by the inhibition of binding of [3H]-p-DPDPE human cloned receptors.
Procedure, shortened: (§2)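 Crude membranes from CHO cells stably expressing human δ receptor, with 0.75 nM [³H]-p-Cl-DPDPE. Samples incubated 3 h at 25 °C; nonspecific binding from 10 μM naltrexone; 10 inhibitor concentrations, with totals in duplicate. Filtered on PEI-treated glass-fiber filters, washed with cold saline, scintillation counted. IC50 by nonlinear regression.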

Mu-type opioid receptor [6] = target: Mu-type opioid receptor (Homo sapiens, UniProt P35372); experiment: Binding affinity for micro receptors by the inhibition of binding of [3H]DAMGO to Opioid receptor mu 1 in human cloned receptors.
Procedure, shortened: as §2, with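 “B82 mouse fibroblasts” for “CHO cells”, “μ” for “δ”, “1.0” for “0.75”, “[³H]DAMGO.” for “[³H]-p-Cl-DPDPE.”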

[7] = target: Opioid receptors; mu & delta (Homo sapiens) (UniProt P41143+P35372); experiment: Relative binding affinity to mu and delta opioid receptors; type: protein assay
[8] = target: T1, Delta-type opioid receptor; experiment: Binding affinity for Opioid receptor delta 1 as inhibition of [3H]DADAL binding to rat brain membranes; type: cell membranes, Membrane; procedure, shortened: as §1

T1 sequence (P33533 whole entry): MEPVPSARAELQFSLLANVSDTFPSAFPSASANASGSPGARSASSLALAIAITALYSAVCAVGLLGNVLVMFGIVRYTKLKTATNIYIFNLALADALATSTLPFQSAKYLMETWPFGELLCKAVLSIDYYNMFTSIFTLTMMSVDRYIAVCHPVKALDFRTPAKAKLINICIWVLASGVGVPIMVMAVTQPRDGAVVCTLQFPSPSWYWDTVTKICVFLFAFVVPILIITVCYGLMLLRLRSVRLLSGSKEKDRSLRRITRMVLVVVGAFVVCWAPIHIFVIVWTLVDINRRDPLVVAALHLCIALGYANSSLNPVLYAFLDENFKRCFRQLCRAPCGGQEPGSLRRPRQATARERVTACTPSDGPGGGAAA
Chain of Opioid receptors; mu & delta (Rattus norvegicus) (P33533 whole entry, looked up): as the sequence (P33533 whole entry) above
Chain of Opioid receptors; mu & delta (Rattus norvegicus) (P33535 whole entry, looked up): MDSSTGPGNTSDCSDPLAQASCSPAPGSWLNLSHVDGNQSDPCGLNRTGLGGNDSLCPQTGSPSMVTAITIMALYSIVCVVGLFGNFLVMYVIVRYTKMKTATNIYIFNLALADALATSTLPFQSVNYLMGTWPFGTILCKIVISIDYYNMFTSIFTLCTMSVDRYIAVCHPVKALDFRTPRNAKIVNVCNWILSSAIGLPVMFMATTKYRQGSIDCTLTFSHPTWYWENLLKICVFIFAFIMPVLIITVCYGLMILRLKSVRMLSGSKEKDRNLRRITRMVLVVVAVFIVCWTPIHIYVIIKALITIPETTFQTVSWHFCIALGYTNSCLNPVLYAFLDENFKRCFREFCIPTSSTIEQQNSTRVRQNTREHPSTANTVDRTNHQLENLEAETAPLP
Chain of Kappa-type opioid receptor (P41144 whole entry): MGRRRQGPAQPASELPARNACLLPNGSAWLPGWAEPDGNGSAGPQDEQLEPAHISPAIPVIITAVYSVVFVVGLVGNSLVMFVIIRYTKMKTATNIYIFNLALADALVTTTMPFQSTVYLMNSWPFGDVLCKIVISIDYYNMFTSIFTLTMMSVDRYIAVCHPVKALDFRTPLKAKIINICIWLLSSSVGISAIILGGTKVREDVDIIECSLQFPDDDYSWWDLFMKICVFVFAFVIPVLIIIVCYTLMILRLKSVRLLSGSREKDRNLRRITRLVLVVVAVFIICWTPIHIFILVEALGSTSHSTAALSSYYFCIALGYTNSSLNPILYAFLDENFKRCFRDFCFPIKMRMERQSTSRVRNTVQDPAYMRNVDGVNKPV
Chain of Opioid receptors; mu & delta (Homo sapiens) (P35372 whole entry, looked up): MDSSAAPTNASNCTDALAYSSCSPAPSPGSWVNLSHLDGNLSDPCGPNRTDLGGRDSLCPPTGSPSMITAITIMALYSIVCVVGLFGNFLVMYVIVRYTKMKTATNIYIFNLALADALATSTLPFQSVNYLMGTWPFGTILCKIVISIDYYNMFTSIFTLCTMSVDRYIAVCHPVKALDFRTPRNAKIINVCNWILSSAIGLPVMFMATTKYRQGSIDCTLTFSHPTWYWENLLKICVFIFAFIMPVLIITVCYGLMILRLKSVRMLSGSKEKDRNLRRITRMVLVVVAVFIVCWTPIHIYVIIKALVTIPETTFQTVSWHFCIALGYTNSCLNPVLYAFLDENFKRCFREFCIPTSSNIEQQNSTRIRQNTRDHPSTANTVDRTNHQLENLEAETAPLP
Chain of Opioid receptors; mu & delta (Homo sapiens) (P41143 whole entry, looked up): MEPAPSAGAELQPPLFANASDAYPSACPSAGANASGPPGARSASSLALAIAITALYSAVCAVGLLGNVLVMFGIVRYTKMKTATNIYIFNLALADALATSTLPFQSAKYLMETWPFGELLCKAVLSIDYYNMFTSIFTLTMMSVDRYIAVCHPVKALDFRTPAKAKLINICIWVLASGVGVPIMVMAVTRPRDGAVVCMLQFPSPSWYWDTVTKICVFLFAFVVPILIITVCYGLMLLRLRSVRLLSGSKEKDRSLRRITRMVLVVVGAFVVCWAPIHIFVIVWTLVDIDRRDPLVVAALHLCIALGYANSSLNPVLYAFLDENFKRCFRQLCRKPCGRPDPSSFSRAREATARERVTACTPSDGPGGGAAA
Chain of Mu-type opioid receptor (Homo sapiens, UniProt P35372) (P35372 whole entry): as the sequence (P35372 whole entry, looked up) above
Chain of Delta-type opioid receptor (Homo sapiens, UniProt P41143) (P41143 whole entry): as the sequence (P41143 whole entry, looked up) above
Chain of Mu-type opioid receptor (Rattus norvegicus, UniProt P33535) (P33535 whole entry): as the sequence (P33535 whole entry, looked up) above

SMILES | Ratio [1] | IC50 [2] [µM] | IC50 (Mu-type opioid receptor [3]) [µM] | Ratio (Cavia porcellus) | IC50 [4] [µM] | IC50 [5] [µM] | IC50 (Mu-type opioid receptor [6]) [µM] | Mu/delta ratio [7] | IC50 [8] [µM]
C=CCN1C[C@H](C)N([C@@H](c2ccc(C(=O)N3CCCCC3)cc2)c2cccc(OC)c2)C[C@H]1C | > 5.5 | 0.45 | > 2.5 | > 22 | > 10 |  |  |  | 
C=CCN1C[C@H](C)N([C@@H](c2ccc(C(=O)N3CCCCCC3)cc2)c2cccc(OC)c2)C[C@H]1C | > 20 | 0.124 | > 2.5 | > 81 | > 2.5 |  |  |  | 
C=CCN1C[C@H](C)N([C@H](c2ccc(C(=O)NC(CC)CC)cc2)c2cccc(OC)c2)C[C@H]1C | > 14 | 0.176 | > 2.5 | > 14 | > 2.5 |  |  |  | 
C=CCN1C[C@H](C)N([C@@H](c2ccc(C(=O)N(C)CC)cc2)c2cccc(OC)c2)C[C@H]1C | > 41 | 0.0606 | > 2.5 | > 41 | > 2.5 |  |  |  | 
C=CCN1C[C@H](C)N([C@H](c2ccc(C(=O)N(CCC)CCC)cc2)c2cccc(OC)c2)C[C@H]1C | 305 | 0.0131 | 3.99 | > 763 | > 10 | 0.0075 | 6.08 | 811 | 
C=CCN1C[C@H](C)N([C@H](c2ccc(C(=O)N(CC)CCCC)cc2)c2cccc(OC)c2)C[C@H]1C | 286 | 0.0066 | 1.89 | > 1520 | > 10 | 0.0102 | 3.34 | 327 | 
C=CCN1C[C@H](C)N([C@H](c2ccc(C(=O)N(CCCC)CCCC)cc2)c2cccc(OC)c2)C[C@H]1C | > 71 | 0.0345 | > 2.5 | > 71 | > 2.5 |  |  |  | 
C=CCN1C[C@H](C)N([C@H](c2ccc(C(=O)NC(C)(C)C)cc2)c2cccc(OC)c2)C[C@H]1C | > 8.9 | 0.281 | > 2.5 | > 8.9 | > 2.5 |  |  |  | 
C=CCN1C[C@H](C)N([C@H](c2ccc(C(=O)N(C(C)C)C(C)C)cc2)c2cccc(OC)c2)C[C@H]1C | > 352 | 0.0071 | > 2.5 | > 352 | > 2.5 | 0.005 | 6.84 | 1370 | 
C=CCN1C[C@H](C)N([C@@H](c2ccc(C(=O)N(CCCC)CCCC)cc2)c2cccc(OC)c2)C[C@H]1C | > 5.5 | 0.129 | > 2.5 | > 5.5 | > 2.5 |  |  |  | 
C=CCN1C[C@H](C)N([C@H](c2ccc(C(=O)N3CCCCCC3)cc2)c2cccc(OC)c2)C[C@H]1C | > 305 | 0.0082 | > 2.5 | > 1220 | > 10 | 0.013 | 4.47 | 344 | 
C=CCN1C[C@H](C)N([C@@H](c2ccc(C(=O)N(CC)CCCC)cc2)c2cccc(OC)c2)C[C@H]1C | 39 | 0.151 | 5.88 | > 66 | > 10 |  |  |  | 
C=CCN1C[C@H](C)N([C@@H](c2ccc(C(=O)N3CCCC3)cc2)c2cccc(OC)c2)C[C@H]1C | > 9.4 | 0.265 | > 2.5 | > 38 | > 10 |  |  |  | 
C=CCN1C[C@H](C)N([C@H](c2ccc(C(=O)N3CCCC3)cc2)c2cccc(OC)c2)C[C@H]1C | > 138 | 0.0181 | > 2.5 | > 552 | > 10 | 0.0266 | 6.19 | 233 | 
C=CCN1C[C@H](C)N([C@@H](c2ccc(C(=O)N(C(C)C)C(C)C)cc2)c2cccc(OC)c2)C[C@H]1C | > 7.3 | 0.344 | > 2.5 | > 7.3 | > 2.5 |  |  |  | 
C=CCN1C[C@H](C)N([C@H](c2ccc(C(=O)NCC)cc2)c2cccc(OC)c2)C[C@H]1C | 1.6 |  | 0.242 | 2.3 | 0.345 |  |  |  | 0.15
C=CCN1C[C@H](C)N([C@H](c2ccc(C(=O)N(C)C)cc2)c2cccc(OC)c2)C[C@H]1C | 679 | 0.0048 | 3.26 | > 2080 | > 10 | 0.018 | 9.72 | 540 | 
C=CCN1C[C@H](C)N([C@H](c2ccc(C(=O)N(C)CC)cc2)c2cccc(OC)c2)C[C@H]1C | 1760 | 0.0042 | 7.37 | > 2380 | > 10 | 0.008 | 12.1 | 1510 | 
C=CCN1C[C@H](C)N([C@@H](c2ccc(C(=O)NCC)cc2)c2cccc(OC)c2)C[C@H]1C | 4.9 | 0.0344 | 0.169 | 48 | 1.63 |  |  |  | 
C=CCN1C[C@H](C)N([C@H](c2ccc(C(=O)N3CCCCC3)cc2)c2cccc(OC)c2)C[C@H]1C | > 171 | 0.0146 | > 2.5 | > 684 | > 10 | 0.038 | 6 | 158 | 
C=CCN1C[C@H](C)N([C@H](c2ccc(C(=O)N(CC)CC)cc2)c2cccc(OC)c2)C[C@H]1C [SNC-80] |  |  |  |  | 7.07 |  |  |  | 
C=CCN1C[C@H](C)N([C@H](c2ccc(C(N)=O)cc2)c2cccc(OC)c2)C[C@H]1C | > 5.5 | 0.451 | > 2.5 | > 5.5 | > 2.5 |  |  |  | 
C=CCN1C[C@H](C)N([C@@H](c2ccc(C(=O)N(C)C)cc2)c2cccc(OC)c2)C[C@H]1C | > 11 | 0.234 | > 2.5 | > 11 | > 2.5 |  |  |  | 
C=CCN1C[C@H](C)N([C@@H](c2ccc(C(=O)N(CCC)CCC)cc2)c2cccc(OC)c2)C[C@H]1C | 28 | 0.153 | 4.34 | > 65 | > 10 |  |  |  | 
C=CCN1C[C@H](C)N([C@@H](c2ccc(C(N)=O)cc2)c2cccc(OC)c2)C[C@H]1C | > 6.4 | 0.389 | > 2.5 | > 6.4 | > 2.5 |  |  |  | 

— ChEMBL document CHEMBL1130143, “Probes for narcotic receptor-mediated phenomena. 25. Synthesis and evaluation of N-alkyl-substituted (alpha-piperazinylbenzyl)benzamides as novel, highly selective delta opioid receptor agonists” (J Med Chem, 1997)
